# Measured values from different studies.
# Compare with care: the assays were run in different laboratories. pIC50: −log10 of the molar value.
# Observed: cell growth or viability
SMILES,cell line,method,concentration,time,notes,measurement,value
CC(C)[C@H](NC(=O)[C@H](Cc1c[nH]c2ccccc12)NC(=O)[C@H](Cc1c[nH]cn1)NC(=O)[C@H](CCCNC(=N)N)NC(=O)[C@H](CCCNC(=N)N)NC(=O)[C@H](Cc1c[nH]c2ccccc12)NC(=O)[C@H](Cc1c[nH]c2ccccc12)NC(=O)[C@H](Cc1c[nH]cn1)NC(=O)[C@H](Cc1c[nH]c2ccccc12)NC(=O)[C@H](CCCNC(=N)N)NC(=O)[C@@H](N)CCCCN)C(=O)N[C@H](C(=O)N[C@@H](Cc1c[nH]c2ccccc12)C(N)=O)C(C)C,RAW264.7,MTT,,24 h,,pIC50,3.95
N.N.[Cl][Pt][Cl],SMMC-7721,MTT,,48 h,,pIC50,5.19
N.N.[Cl][Pt][Cl],CD4,,,72 h,,IC50,2.2 µg/mL
Cc1nc(Nc2ncc(C(=O)Nc3c(C)cccc3Cl)s2)cc(N2CCN(CCO)CC2)n1,SK-BR-3,WST-1,,72 h,,GI50,1.6 µM
Nc1nc(N)c(CNCCc2ccccc2F)c(C2CC2)n1,Vero,SRB,,,,pIC50,< 4.00
COc1ccc(/C=C/C(=O)c2c(O)cc(OC)cc2OC)cc1,SPCA1,MTT,,,,pIC50,4.72
O=C(CC(=O)C(F)(F)F)C(F)(F)F,HL-60,resazurin,,72 h,dark,pIC50,< 4.00
N.N.[Cl][Pt][Cl],SMMC-7721,MTT,20 µM,,,inhibition,73.8%
COc1cc(O)c(C(=O)/C=C/c2ccccc2)c(OC)c1,SPCA1,MTT,,,,pIC50,4.50
COc1ccc(CCNCc2c(N)nc(N)nc2C2CC2)cc1,Vero,SRB,,,,pIC50,4.15
COc1cc2oc3cc(O)c(OC)c(CC=C(C)C)c3c(=O)c2c(O)c1CC=C(C)C,22Rv1,,,48 h,,pIC50,4.57
Nc1nc(N)c(CNCCc2ccc(F)cc2)c(C2CC2)n1,Vero,SRB,,,,pIC50,< 4.00
OC[C@H](Cc1cccc(O)c1)[C@H](CO)Cc1cccc(O)c1,SPCA1,MTT,,,,pIC50,4.21
C[C@H]1CN(c2ccncc2NC(=O)c2ccc(F)c(-c3c(F)cccc3F)n2)C[C@@H](N)[C@@H]1O,U-266,thymidine uptake,,,,GI50,0.342 µM
